Assays:
D(1A) dopamine receptor = D(1A) dopamine receptor (Homo sapiens, UniProt P21728); assay: Inhibitory activity against dopamine D1
[1] = molecular target: T1, Sodium-dependent dopamine transporter (Homo sapiens, UniProt Q01959); assay: Inhibition of [3H] dopamine uptake into human DAT expressed in HEK293 cells; type: functional, cell-based
Method in brief: (§1)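 Confluent HEK293 cells expressing hDAT or hSERT, scraped into Krebs-HEPES. Preincubated 10 min at 25°C with compound (0.1% DMSO final). Uptake started with [3H]dopamine or [3H]serotonin (20 nM final) and stopped after 10 min by filtration on PEI-soaked GF/C filters. Non-specific uptake: 5 µM mazindol (DAT) or 5 µM imipramine (SERT). IC50 from triplicate 6-concentration curves, 2–3 independent determinations.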

[2] = molecular target: T2, 5-hydroxytryptamine receptor 1A (Homo sapiens, UniProt P08908); assay: Inhibitory activity against 5HT1A
T2 sequence (P08908 whole entry): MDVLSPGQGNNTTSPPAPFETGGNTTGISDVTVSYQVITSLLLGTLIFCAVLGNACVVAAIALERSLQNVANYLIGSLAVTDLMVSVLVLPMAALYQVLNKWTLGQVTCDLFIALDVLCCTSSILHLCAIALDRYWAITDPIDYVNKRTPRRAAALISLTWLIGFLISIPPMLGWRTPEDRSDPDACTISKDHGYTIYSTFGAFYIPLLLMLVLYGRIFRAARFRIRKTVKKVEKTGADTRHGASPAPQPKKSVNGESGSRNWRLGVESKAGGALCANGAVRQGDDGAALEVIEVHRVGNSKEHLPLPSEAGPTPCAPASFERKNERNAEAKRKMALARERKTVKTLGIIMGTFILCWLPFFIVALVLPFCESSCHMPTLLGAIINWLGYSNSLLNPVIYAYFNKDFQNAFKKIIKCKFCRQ

[3] = molecular target: T3, Sodium-dependent serotonin transporter (Homo sapiens, UniProt P31645); assay: Displacement of [125I]RTI-55 from human SERT expressed in HEK293 cells; type: cell-based
T3 sequence (P31645 whole entry): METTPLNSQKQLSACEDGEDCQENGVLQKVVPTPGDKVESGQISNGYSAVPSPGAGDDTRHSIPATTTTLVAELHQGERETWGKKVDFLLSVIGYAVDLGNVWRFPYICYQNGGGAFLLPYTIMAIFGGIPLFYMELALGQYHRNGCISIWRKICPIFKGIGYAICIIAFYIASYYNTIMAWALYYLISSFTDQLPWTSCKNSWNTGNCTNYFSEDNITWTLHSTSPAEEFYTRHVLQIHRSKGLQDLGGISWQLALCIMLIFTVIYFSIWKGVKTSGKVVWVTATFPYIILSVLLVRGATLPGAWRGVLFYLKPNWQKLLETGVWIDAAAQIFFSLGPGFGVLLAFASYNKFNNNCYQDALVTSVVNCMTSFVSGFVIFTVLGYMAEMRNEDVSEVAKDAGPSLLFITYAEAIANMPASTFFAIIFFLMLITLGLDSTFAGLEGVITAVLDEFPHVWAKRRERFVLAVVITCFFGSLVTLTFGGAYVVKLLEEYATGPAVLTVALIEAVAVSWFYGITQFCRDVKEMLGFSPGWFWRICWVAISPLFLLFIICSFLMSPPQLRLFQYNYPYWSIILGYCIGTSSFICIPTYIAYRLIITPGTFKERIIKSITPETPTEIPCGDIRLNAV
Method in brief: (§2)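 Membranes from HEK293 cells expressing hDAT or hSERT, grown to 80% confluence, lysed in 2 mM HEPES/1 mM EDTA, spun and resuspended in 0.32 M sucrose. About 10–15 µg protein preincubated 10 min with compound in Krebs-HEPES pH 7.4 (0.1% DMSO final). Filtered on GF/C. Non-specific binding: 5 µM mazindol (DAT) or 5 µM imipramine (SERT). Duplicates, 2–3 experiments, IC50 converted to Ki by Cheng-Prusoff.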

[4] = molecular target: T4, Sodium-dependent noradrenaline transporter (Homo sapiens, UniProt P23975); assay: Inhibition of [3H] norepinephrine uptake into human NET expressed in HEK293 cells; type: functional, cell-based
T4 sequence (P23975 whole entry): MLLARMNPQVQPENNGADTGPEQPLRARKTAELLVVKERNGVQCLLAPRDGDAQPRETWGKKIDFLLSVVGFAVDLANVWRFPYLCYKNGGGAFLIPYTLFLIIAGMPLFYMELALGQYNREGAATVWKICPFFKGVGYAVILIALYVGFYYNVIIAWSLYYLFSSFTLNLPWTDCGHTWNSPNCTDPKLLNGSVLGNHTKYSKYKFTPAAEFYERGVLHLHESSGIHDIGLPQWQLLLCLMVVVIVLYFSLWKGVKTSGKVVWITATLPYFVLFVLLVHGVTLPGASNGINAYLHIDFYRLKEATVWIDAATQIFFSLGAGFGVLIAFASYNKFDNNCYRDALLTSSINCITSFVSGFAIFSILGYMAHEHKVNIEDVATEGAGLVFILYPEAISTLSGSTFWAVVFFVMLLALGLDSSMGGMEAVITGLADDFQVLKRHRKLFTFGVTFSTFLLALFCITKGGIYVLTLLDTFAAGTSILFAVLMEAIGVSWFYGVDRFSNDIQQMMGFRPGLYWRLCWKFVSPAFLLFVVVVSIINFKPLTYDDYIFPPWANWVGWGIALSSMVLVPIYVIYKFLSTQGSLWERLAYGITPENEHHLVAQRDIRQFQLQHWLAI

[5] = molecular target: T4, Sodium-dependent noradrenaline transporter; assay: Displacement of [125I]RTI-55 from human NET expressed in HEK293 cells; type: cell-based
[6] = molecular target: 5-hydroxytryptamine receptor 1B (Homo sapiens, UniProt P28222); assay: Inhibitory activity against 5HT1B
Chain of 5-hydroxytryptamine receptor 1B (P28222 whole entry): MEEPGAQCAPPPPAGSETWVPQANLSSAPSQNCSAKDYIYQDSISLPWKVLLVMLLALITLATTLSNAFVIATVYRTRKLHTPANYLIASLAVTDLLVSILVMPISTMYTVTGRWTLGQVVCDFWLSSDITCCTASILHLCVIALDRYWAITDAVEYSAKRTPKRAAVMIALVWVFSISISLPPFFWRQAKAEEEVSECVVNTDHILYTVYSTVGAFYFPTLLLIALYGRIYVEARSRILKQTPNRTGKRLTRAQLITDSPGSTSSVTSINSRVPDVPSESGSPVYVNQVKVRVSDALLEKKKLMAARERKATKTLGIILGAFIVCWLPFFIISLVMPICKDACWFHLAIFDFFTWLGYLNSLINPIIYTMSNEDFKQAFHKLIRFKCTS

D(2) dopamine receptor = D(2) dopamine receptor (Homo sapiens, UniProt P14416); assay: Inhibitory activity against dopamine D2
Chain of D(2) dopamine receptor (P14416 whole entry): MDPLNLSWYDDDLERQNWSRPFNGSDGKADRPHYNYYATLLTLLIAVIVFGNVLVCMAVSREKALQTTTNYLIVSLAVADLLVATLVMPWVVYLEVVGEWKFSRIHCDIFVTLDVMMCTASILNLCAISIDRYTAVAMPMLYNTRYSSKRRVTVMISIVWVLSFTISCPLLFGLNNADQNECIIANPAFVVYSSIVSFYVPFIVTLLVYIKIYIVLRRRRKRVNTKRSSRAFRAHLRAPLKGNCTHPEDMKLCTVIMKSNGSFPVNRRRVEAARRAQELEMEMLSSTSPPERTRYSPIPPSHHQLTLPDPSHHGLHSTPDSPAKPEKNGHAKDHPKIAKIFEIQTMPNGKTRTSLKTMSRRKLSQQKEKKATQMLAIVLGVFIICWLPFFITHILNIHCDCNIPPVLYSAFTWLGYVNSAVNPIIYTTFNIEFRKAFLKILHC

[7] = molecular target: T1, Sodium-dependent dopamine transporter; assay: Displacement of [125I]RTI-55 from human DAT expressed in HEK293 cells; type: cell-based; method in brief: as §2
D(3) dopamine receptor = D(3) dopamine receptor (Homo sapiens, UniProt P35462); assay: Inhibitory activity against dopamine D3
Chain of D(3) dopamine receptor (P35462 whole entry): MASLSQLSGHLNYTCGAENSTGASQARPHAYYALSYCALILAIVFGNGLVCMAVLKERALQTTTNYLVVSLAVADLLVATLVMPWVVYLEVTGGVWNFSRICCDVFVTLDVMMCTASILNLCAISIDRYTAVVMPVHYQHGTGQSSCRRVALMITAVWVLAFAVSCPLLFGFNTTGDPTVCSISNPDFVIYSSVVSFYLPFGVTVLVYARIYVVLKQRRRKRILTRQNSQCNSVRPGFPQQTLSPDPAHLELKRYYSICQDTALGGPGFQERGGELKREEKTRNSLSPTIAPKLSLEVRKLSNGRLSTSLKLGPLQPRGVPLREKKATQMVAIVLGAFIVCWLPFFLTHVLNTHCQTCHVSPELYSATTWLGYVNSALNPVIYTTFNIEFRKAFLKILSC

[8] = molecular target: T5, 5-hydroxytryptamine receptor 2C (Homo sapiens, UniProt P28335); assay: Inhibitory activity against 5HT1C
T5 sequence (P28335 whole entry): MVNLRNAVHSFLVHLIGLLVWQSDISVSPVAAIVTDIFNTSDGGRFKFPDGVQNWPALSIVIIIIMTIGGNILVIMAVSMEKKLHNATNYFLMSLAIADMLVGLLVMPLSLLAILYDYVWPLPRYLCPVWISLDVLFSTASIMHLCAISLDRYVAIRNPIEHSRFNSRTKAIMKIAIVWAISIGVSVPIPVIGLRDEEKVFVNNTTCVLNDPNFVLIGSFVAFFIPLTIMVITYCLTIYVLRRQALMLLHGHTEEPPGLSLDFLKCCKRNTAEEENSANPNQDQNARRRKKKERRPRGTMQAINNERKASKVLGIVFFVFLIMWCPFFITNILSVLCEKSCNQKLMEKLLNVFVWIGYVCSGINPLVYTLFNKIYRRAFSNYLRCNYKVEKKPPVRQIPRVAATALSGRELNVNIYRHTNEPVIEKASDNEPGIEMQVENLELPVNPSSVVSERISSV

[9] = molecular target: T3, Sodium-dependent serotonin transporter; assay: Inhibition of [3H] serotonin uptake into human SERT expressed in HEK293 cells; type: functional, cell-based; method in brief: as §1

Chain of D(1A) dopamine receptor (P21728 whole entry): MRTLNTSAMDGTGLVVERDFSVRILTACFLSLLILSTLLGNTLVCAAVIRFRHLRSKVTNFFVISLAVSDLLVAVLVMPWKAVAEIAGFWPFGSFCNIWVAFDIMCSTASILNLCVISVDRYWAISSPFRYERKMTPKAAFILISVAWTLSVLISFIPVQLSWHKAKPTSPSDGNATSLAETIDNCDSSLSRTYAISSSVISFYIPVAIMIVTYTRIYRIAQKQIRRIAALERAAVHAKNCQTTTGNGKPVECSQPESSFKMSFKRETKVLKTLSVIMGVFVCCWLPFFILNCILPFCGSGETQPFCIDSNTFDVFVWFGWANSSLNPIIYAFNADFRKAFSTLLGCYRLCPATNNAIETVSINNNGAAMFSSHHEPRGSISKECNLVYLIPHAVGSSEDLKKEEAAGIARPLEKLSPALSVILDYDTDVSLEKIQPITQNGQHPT
T1 sequence (Q01959 whole entry): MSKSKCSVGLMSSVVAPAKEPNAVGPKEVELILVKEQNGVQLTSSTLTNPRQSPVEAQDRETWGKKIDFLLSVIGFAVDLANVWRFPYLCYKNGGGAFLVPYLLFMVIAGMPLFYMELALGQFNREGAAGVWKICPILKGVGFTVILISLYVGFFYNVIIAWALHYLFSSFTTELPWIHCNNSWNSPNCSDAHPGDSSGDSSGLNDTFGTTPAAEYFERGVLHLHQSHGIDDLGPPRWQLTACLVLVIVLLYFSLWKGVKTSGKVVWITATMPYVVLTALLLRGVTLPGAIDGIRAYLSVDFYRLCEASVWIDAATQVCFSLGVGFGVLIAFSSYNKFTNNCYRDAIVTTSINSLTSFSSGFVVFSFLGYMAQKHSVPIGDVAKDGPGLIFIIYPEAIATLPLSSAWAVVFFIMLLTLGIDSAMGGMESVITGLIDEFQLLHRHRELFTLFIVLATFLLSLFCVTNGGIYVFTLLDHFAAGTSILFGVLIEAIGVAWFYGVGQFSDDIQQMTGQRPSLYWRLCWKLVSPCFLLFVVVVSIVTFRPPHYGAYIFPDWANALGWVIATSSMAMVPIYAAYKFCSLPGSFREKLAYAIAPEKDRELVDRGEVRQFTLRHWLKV

SMILES | IC50 (D(1A) dopamine receptor) | IC50 [1] | IC50 [2] | Ki [3] | IC50 [4] | Ki [5] | IC50 [6] | IC50 (D(2) dopamine receptor) | Ki [7] | IC50 (D(3) dopamine receptor) | IC50 [8] | IC50 [9]
CCCC(C(=O)c1cccc(C)c1)N1CCCC1 (configuration not stated) | > 10000 nM | 62.9 nM | > 10000 nM | 5900 nM | 9.4 nM | 216 nM | > 10000 nM | > 10000 nM | 51 nM | > 10000 nM | > 10000 nM | 
CCCC(C(=O)c1ccc(Cl)c(Cl)c1)N1CCCCC1 (configuration not stated) |  | 666 nM |  | 2460 nM | 800 nM | 2350 nM |  |  | 144 nM |  |  | > 10000 nM
CCCC(C(=O)c1ccc(C(F)(F)F)cc1)N1CCCC1 (configuration not stated) | > 10000 nM |  | > 10000 nM | 959 nM |  | > 10000 nM | > 10000 nM | > 10000 nM | > 10000 nM | > 10000 nM | > 10000 nM | 1030 nM
CC#Cc1ccc(C(=O)C(CCC)N2CCCC2)cc1 (configuration not stated) |  | 11.8 nM |  | 6700 nM | 19.3 nM | 69.8 nM |  |  | 61 nM |  |  | 3300 nM
CCCC(C(=O)c1ccc2ccccc2c1)N1CCCC1 (configuration not stated) | > 10000 nM | 40 nM | > 10000 nM | 33.1 nM | 11.7 nM | 136 nM | > 10000 nM | > 10000 nM | 20.1 nM | > 10000 nM | > 10000 nM | 46 nM
CCCCNC(CCC)C(=O)c1ccc(Cl)c(Cl)c1 (configuration not stated) |  | 1190 nM |  | 5080 nM | 2520 nM | 4200 nM |  |  | 520 nM |  |  | > 10000 nM
CCCC(C(=O)c1ccccc1)N1CCCC1 (configuration not stated) |  | 52.3 nM |  | > 10000 nM | 56 nM | 199 nM |  |  | 33.7 nM |  |  | 
C#CCC(C(=O)c1ccc(C)cc1)N1CCCC1 (configuration not stated) |  | 231 nM |  | > 10000 nM | 350 nM | 4100 nM |  |  | 2310 nM |  |  | 
CCCC(C(=O)c1ccc(-c2cccs2)cc1)N1CCCC1 (configuration not stated) | > 10000 nM | 539 nM | > 10000 nM | 3320 nM | 263 nM | 370 nM | > 10000 nM | > 10000 nM | 460 nM | > 10000 nM | > 10000 nM | 1960 nM
CCC(CC(=O)c1ccc(Cl)c(Cl)c1)N1CCCC1 (configuration not stated) | > 10000 nM | > 10000 nM | > 10000 nM | 3900 nM |  | > 10000 nM | > 10000 nM | > 10000 nM | 8440 nM | > 10000 nM | > 10000 nM | 1780 nM
CCCC(C(=O)c1ccc(-c2cccn2C)cc1)N1CCCC1 (configuration not stated) |  | 5400 nM |  | > 10000 nM |  | > 10000 nM |  |  | 3850 nM |  |  | 
CCCC(C(=O)c1ccc([N+](=O)[O-])cc1)N1CCCC1 (configuration not stated) |  | 1110 nM |  | 2460 nM | 531 nM | 2690 nM |  |  | 266 nM |  |  | 1110 nM
CCCC(C(=O)c1ccc(NC(C)=O)cc1)N1CCCC1 (configuration not stated) | > 10000 nM | 67.9 nM | > 10000 nM | > 10000 nM | 317 nM | 4000 nM | > 10000 nM | > 10000 nM | 30.2 nM | > 10000 nM | > 10000 nM | 
CCC[C@H](C(=O)c1ccc(C)cc1)N1CCCC1 |  | 1790 nM |  | > 10000 nM |  | > 10000 nM |  |  |  |  |  | 
CCCC(C(=O)c1ccc(OC)c(OC)c1)N1CCCC1 (configuration not stated) |  |  |  | 7460 nM |  | > 10000 nM |  |  | > 10000 nM |  |  | 1540 nM
CCCC(C(=O)c1cccc(I)c1)N1CCCC1 (configuration not stated) |  | 52 nM |  | 1400 nM | 81 nM | 670 nM |  |  | 109 nM |  |  | 1070 nM
CCCC(C(O)c1ccc(C)cc1)N1CCCC1 (mixture of isomers) |  |  |  | > 10000 nM |  | > 10000 nM |  |  | > 10000 nM |  |  | 
CCCC(C(=O)c1ccc(C)cc1)N1CCCC1 (configuration not stated) [PYROVALERONE] |  | 52 nM |  | 3770 nM | 28.3 nM | 195 nM |  |  | 21.4 nM |  |  | 2780 nM

From ChEMBL document CHEMBL1138144 (J Med Chem, 2006)
